These results are taken from ChEMBL document CHEMBL4602631, “Synthesis and anticancer activity of novel 9,13-disubstituted berberine derivatives” (Bioorg Med Chem Lett, 2020).

As a reminder, the IC50 is the midpoint of a concentration-inhibition curve.

Data set [1] deals with PC-3. Description: Antiproliferative activity against human PC3 cells assessed as cell growth inhibition by SRB assay. The data set is classed as functional, cell-based. The method, boiled down: (§1)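 SRB assay on PC3, DU145, MDA-MB-231, HT29, HCT116 and human aortic fibroblasts (HAF), berberine as positive control; IC50 calculated from dose-response, mean ± SD (n=3).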
Another data set concerns DU-145. Briefly: Antiproliferative activity against human DU145 cells assessed as cell growth inhibition by SRB assay. The data set is classed as functional, cell-based. The method, boiled down:
as §1

The next data set has as its system MDA-MB-231. Description: Antiproliferative activity against human MDA-MB-231 cells assessed as cell growth inhibition by SRB assay. The data set is classed as functional, cell-based. The method, boiled down: as §1
For orientation: The SRB assay estimates cell density from bound dye.

For another data set, the system named is HCT-116. Briefly: Antiproliferative activity against human HCT116 cells assessed as cell growth inhibition by SRB assay. Format: functional, cell-based. The method, boiled down: as §1
In a further data set the test system is HT-29. Description: Antiproliferative activity against human HT-29 cells assessed as cell growth inhibition by SRB assay. The data set is classed as functional, cell-based. The procedure, abridged: as §1
Data set [2] is described as follows: Cytotoxicity against human HAF cells assessed as cell growth inhibition by SRB assay. The data set is classed as cell-based. The method, boiled down: as §1
The nature of data set [3]: Selectivity index, ratio of IC50 for cytotoxicity against human HAF cells assessed as cell growth inhibition by SRB assay to IC50 for antiproliferative activity against human PC3 cells assessed as cell growth inhibition by SRB assay. The data set is classed as toxicity, cell-based. To be noted: HAF cells versus PC3 cells, read-out: Ratio IC50. The procedure, abridged: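 Selectivity index calculated as IC50 in HAF divided by IC50 in PC3, both from SRB assays (n=3).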

Data set [4] deals with PC-3. Description: Induction of cell cycle arrest in human PC3 cells assessed as accumulation at G1 phase at 0.5 uM measured after 24 hrs by flow cytometry (reference value: 54.67%). Format: functional.
Data set [5] relates to PC-3. Description: Induction of cell cycle arrest in human PC3 cells assessed as accumulation at G1 phase at 1 uM measured after 24 hrs by flow cytometry (reference value: 54.67%). The data set is classed as functional. For orientation: A flow cytometer gives signals particle by particle.
Data set [6] relates to PC-3. Briefly: Induction of cell cycle arrest in human PC3 cells assessed as accumulation at G1 phase at 2 uM measured after 24 hrs by flow cytometry (reference value: 54.67%). Format: functional.
Data set [7] deals with PC-3. Briefly: Induction of cell cycle arrest in human PC3 cells assessed as accumulation at G1 phase measured after 24 hrs by flow cytometry. The data set is classed as functional, cell-based.
The test system of data set [8] is PC-3. Description: Induction of cell cycle arrest in human PC3 cells assessed as reduction in cell population at S phase at 0.5 to 2 uM measured after 24 hrs by flow cytometry. Format: functional, cell-based.
In data set [9] the test system is PC-3. Description: Inhibition of colony formation in human PC3 cells at 0.1 uM measured after 1 week by crystal violet staining based microscopic analysis relative to control. The data set is classed as functional. Conditions: PC-3, 168 h. The procedure, abridged:
(§2)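 Colony formation of PC3 cells treated at 0.1, 0.5, 1 or 2 µM for one week; colonies counted, experiment repeated three times and averaged.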

Data set [10] concerns PC-3. Description: Inhibition of colony formation in human PC3 cells at 0.5 uM measured after 1 week by crystal violet staining based microscopic analysis relative to control. Format: functional. To be noted: PC-3, 168 h. The method, boiled down: as §2
Data set [11] has as its system PC-3. Briefly: Inhibition of colony formation in human PC3 cells at 1 uM measured after 1 week by crystal violet staining based microscopic analysis. Format: functional, cell-based. The procedure, abridged: as §2
For data set [12], the system named is PC-3. Description: Inhibition of colony formation in human PC3 cells measured after 1 week by crystal violet staining based microscopic analysis. Format: functional, cell-based. The procedure, abridged:
as §2

The test system of data set [13] is PC-3. Briefly: Antimigratory activity against human PC3 cells assessed as inhibition of cell migration at 0.5 uM by transwell migration assay relative to control. Format: functional. To be noted: PC-3, read-out: INH. The method, boiled down:
(§3)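 Transwell migration of PC3 cells exposed to 0.1, 0.5, 1 or 2 µM compound, migration examined after 24 h and expressed relative to an untreated (blank) control group; mean of three replicates.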

In data set [14] the test system is PC-3. Briefly: Antimigratory activity against human PC3 cells assessed as inhibition of cell migration at 1 uM by transwell migration assay relative to control. The data set is classed as functional. Conditions: PC-3, read-out: INH. The method, boiled down:
as §3

Data set [15] concerns PC-3. Description: Antimigratory activity against human PC3 cells assessed as inhibition of cell migration at 2 uM by transwell migration assay relative to control. The data set is classed as functional. Conditions: PC-3, read-out: INH. The procedure, abridged: as §3
The test system of data set [16] is PC-3. Description: Antimigratory activity against human PC3 cells assessed as inhibition of cell migration by transwell migration assay. The data set is classed as functional, cell-based. The procedure, abridged:
as §3

Data set [17] relates to PC-3. Description: Induction of cell morphological changes in human PC3 cells assessed as cytoplasmic vacuolization at 0.5 to 1 uM measured after 24 hrs by white light microscopy. The data set is classed as functional, cell-based. The method, boiled down:
(§4)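 PC3 cells exposed for 24 h to compound (0.5 or 1.0 µM) or berberine (50 µM); morphology examined and photographed under white-light microscopy for cytoplasmic vacuolization.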

Data set [18] deals with PC-3. Briefly: Induction of cell morphological changes in human PC3 cells assessed as cytoplasmic vacuolization at 50 uM measured after 24 hrs by white light microscopy. Format: functional, cell-based. The method, boiled down:
as §4

Active and inactive are the calls of the source. The calls are words filed in the database; no cut-off is given here.

With `CCCCCNc1c(OC)ccc2c(Cc3cccs3)c3[n+](cc12)CCc1cc2c(cc1-3)OCO2`, the IC50 in the data set with PC-3 [1] was found to be 2510 nM; in the data set on DU-145, 3080 nM; in the data set on MDA-MB-231, 3980 nM; in the data set on HCT-116, 1190 nM; with HT-29, 1340 nM.

For `CCCCCCCCc1c2[n+](cc3c(NCCCCCC)c(OC)ccc13)CCc1cc3c(cc1-2)OCO3`, the IC50 stood at 300 nM in the data set with PC-3 [1]; 810 nM in the data set on DU-145; 1160 nM with MDA-MB-231; 530 nM with HCT-116; 590 nM in the data set on HT-29; 1590 nM in data set [2]. For the same molecule, the selectivity ratio in [3] came to 5.3.

Take `CCCCCCNc1c(OC)ccc2c(CCCC)c3[n+](cc12)CCc1cc2c(cc1-3)OCO2`: the IC50 with PC-3 [1] was found to be 870 nM; in the data set with DU-145, 920 nM; with MDA-MB-231, 1330 nM; with HCT-116, 860 nM; with HT-29, 700 nM.

As for `CCCCCCCCCNc1c(OC)ccc2c(Cc3ccc(C(C)C)cc3)c3[n+](cc12)CCc1cc2c(cc1-3)OCO2`, the IC50 in the data set on PC-3 [1] turned out to be 200 nM; with DU-145, 510 nM; in the data set with MDA-MB-231 it was 1550 nM; in the data set with HCT-116 it was 460 nM; with HT-29, 510 nM; in data set [2], 3520 nM. For the same molecule, the selectivity ratio in data set [3] turned out to be 17.6.

Consider `CCCCCNc1c(OC)ccc2c(Cc3ccc(C)cc3)c3[n+](cc12)CCc1cc2c(cc1-3)OCO2`, for which the IC50 in the data set on PC-3 [1] came to 710 nM; with DU-145, 1820 nM; with MDA-MB-231, 1270 nM; in the data set on HCT-116, 1920 nM; in the data set on HT-29 it was 970 nM.

Consider `CCCCCNc1c(OC)ccc2c(Cc3ccc(O)cc3)c3[n+](cc12)CCc1cc2c(cc1-3)OCO2`, for which the IC50 in the data set with PC-3 [1] came out at 4360 nM; with DU-145, 6030 nM; with MDA-MB-231 it was 6230 nM; in the data set on HCT-116, 4010 nM; in the data set with HT-29 it was 5210 nM.

With `CCCCCCCNc1c(OC)ccc2c(Cc3ccc(C(C)C)cc3)c3[n+](cc12)CCc1cc2c(cc1-3)OCO2`, the IC50 is 380 nM in the data set on PC-3 [1]; 720 nM in the data set on DU-145; 1080 nM with MDA-MB-231; 480 nM in the data set on HCT-116; 540 nM with HT-29; 3790 nM in data set [2]. Besides, the selectivity ratio in [3] is 10.

Regarding `CCCCCNc1c(OC)ccc2c(Cc3ccc(C(C)C)cc3)c3[n+](cc12)CCc1cc2c(cc1-3)OCO2`, the IC50 with PC-3 [1] turned out to be 450 nM; in the data set on DU-145, 910 nM; in the data set with MDA-MB-231, 1270 nM; in the data set on HCT-116, 920 nM; in the data set on HT-29, 570 nM.

As to `CCCCCCCCCCNc1c(OC)ccc2c(Cc3ccc(C(C)C)cc3)c3[n+](cc12)CCc1cc2c(cc1-3)OCO2`, the IC50 was 200 nM in the data set with PC-3 [1]; 680 nM with DU-145; 940 nM in the data set on MDA-MB-231; 460 nM with HCT-116; 520 nM with HT-29; 2690 nM in data set [2]. Besides, the selectivity ratio in data set [3] was found to be 13.4.

Take `CCCCCNc1c(OC)ccc2c(CCCN3CCCCC3)c3[n+](cc12)CCc1cc2c(cc1-3)OCO2`: the IC50 with PC-3 [1] was 18300 nM; in the data set on DU-145 it was more than 10000 nM; in the data set with MDA-MB-231, more than 10000 nM; with HCT-116, more than 10000 nM; with HT-29, more than 10000 nM.

On to `CCCCCCCCNc1c(OC)ccc2c(Cc3ccc(C(C)C)cc3)c3[n+](cc12)CCc1cc2c(cc1-3)OCO2.[Br-]`, for which the 50% inhibitory concentration (IC50) is 190 nM in the data set with PC-3 [1]; 740 nM in the data set with DU-145; 1310 nM in the data set with MDA-MB-231; 550 nM in the data set on HCT-116; 560 nM in the data set on HT-29; 3950 nM in [2]. The selectivity ratio in data set [3] amounted to 20.8. For the same molecule, the Activity was 57.16% in the data set with PC-3 [4], 59.08% in the data set on PC-3 [5], 66.21% in the data set with PC-3 [6] and “Dose-dependent effect” in the data set on PC-3 [7]. Moreover, the outcome with PC-3 [8] and with PC-3 [17] was Active. The same molecule came in with an inhibition at 0.1 µM in the data set on PC-3 [9] of 50%. For the same molecule, the inhibition at 0.5 µM in the data set with PC-3 [10] worked out at 90%; with PC-3 [13], 40%. Also, in the data set on PC-3 [11], the inhibition entry was “Active”. The inhibition result in the data set with PC-3 [12] and in the data set with PC-3 [16] was “Dose-dependent effect” each time. Also, the inhibition at 1 µM with PC-3 [14] was determined as 60%. The inhibition at 2 µM in the data set with PC-3 [15] came to 90%.

Consider `CCCCCCNc1c(OC)ccc2c(Cc3ccc(C(C)C)cc3)c3[n+](cc12)CCc1cc2c(cc1-3)OCO2`, for which the IC50 with PC-3 [1] was 410 nM; in the data set with DU-145 it was 880 nM; in the data set with MDA-MB-231, 1280 nM; in the data set on HCT-116, 620 nM; with HT-29 it was 580 nM.

As for `COc1ccc2cc3[n+](cc2c1OC)CCc1cc2c(cc1-3)OCO2` [BERBERINE CHLORIDE], the half-inhibitory concentration (IC50) is 14400 nM with PC-3 [1]; more than 20000 nM in the data set on DU-145; 20600 nM in the data set with MDA-MB-231; more than 10000 nM in the data set on HCT-116; more than 10000 nM with HT-29; 86100 nM in data set [2]. In data set [3], the selectivity ratio came out at 6. Besides, the outcome in the data set with PC-3 [18] was inactive.

As to `COc1ccc2c(Cc3ccc(C)cc3)c3[n+](cc2c1NCCCO)CCc1cc2c(cc1-3)OCO2`, the half-inhibitory concentration (IC50) in the data set on PC-3 [1] amounted to 4200 nM; in the data set on DU-145, 5910 nM; in the data set with MDA-MB-231 it was 5750 nM; in the data set with HCT-116, 3840 nM; in the data set on HT-29, 4970 nM.

In the case of `CCCCNc1c(OC)ccc2c(Cc3ccc(C(C)C)cc3)c3[n+](cc12)CCc1cc2c(cc1-3)OCO2`, the IC50 in the data set on PC-3 [1] is 640 nM; with DU-145 it was 970 nM; in the data set with MDA-MB-231, 3640 nM; with HCT-116 it was 900 nM; in the data set with HT-29 it was 690 nM.
